Assay results as given in ChEMBL document CHEMBL1145247, “4-Alkyl and 4,4'-dialkyl 1,2-bis(4-chlorophenyl)pyrazolidine-3,5-dione derivatives as new inhibitors of bacterial cell wall biosynthesis” (Bioorg Med Chem Lett, 2005).
In brackets after ≈: the same amount, converted by molar mass.

Columns and labels:
Escherichia coli [1] = experiment: Minimum inhibitory concentration against cell wall biosynthesis of Escherichia coli GC 4559; format: functional
Summary of the method: (§1)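 Broth microdilution per NCCLS M7-A3. Mueller–Hinton broth for staphylococci and enterococci, 2-fold serial dilutions of agent. Final inoculum 1–5 × 10^5 CFU/mL.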

[2] = biological target: T1, UDP-N-acetylenolpyruvoylglucosamine reductase (Escherichia coli K-12, UniProt P08373); experiment: Inhibitory concentration against MurB enzyme in Escherichia coli
T1 sequence (P08373 whole entry): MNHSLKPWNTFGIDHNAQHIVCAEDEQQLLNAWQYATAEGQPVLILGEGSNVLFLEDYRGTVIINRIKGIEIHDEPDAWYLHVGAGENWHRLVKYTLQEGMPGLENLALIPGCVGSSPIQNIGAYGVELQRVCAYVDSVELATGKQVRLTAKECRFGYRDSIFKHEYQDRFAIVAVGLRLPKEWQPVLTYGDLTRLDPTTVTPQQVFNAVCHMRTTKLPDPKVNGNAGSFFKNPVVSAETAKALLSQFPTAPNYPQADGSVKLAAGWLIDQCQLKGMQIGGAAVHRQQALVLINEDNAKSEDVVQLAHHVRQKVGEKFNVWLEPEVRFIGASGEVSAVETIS
Summary of the method: (§2)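 Enzyme (20 nM) preincubated 20 min with inhibitor, then substrates added to final 50 µM EP-UNAG and 100 µM NADPH. Activity followed spectrophotometrically. At least six inhibitor concentrations between 1.5 and 50 µM per compound. IC50 from sigmoid Hill curve fit (0–100).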

Enterococcus faecalis [3] = experiment: Minimum inhibitory concentration against cell wall biosynthesis of vancomycin susceptible (ATCC) Enterococcus faecalis GC 4555; format: functional; summary of the method: as §1
Enterococcus faecalis [4] = experiment: Minimum inhibitory concentration against cell wall biosynthesis of vancomycin resistant Enterococcus faecalis GC 2242 (VRE); format: functional
Summary of the method: (§3)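 Broth microdilution per NCCLS M7-A3 in Mueller–Hinton broth, aerobic. Agents tested as 2-fold serial dilutions, with a final inoculum of 1–5 × 10^5 CFU/mL. Plates incubated 18–22 h at 35 °C in ambient air. MIC read as the endpoint.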

Escherichia coli [5] = experiment: Minimum inhibitory concentration against cell wall biosynthesis of Escherichia coli GC 4560; format: functional
[6] = Minimum inhibitory concentration against cell wall biosynthesis of methicillin-susceptible Coagulase negative staphylococcus GC 646 (MSCNS); format: functional; summary of the method: as §1
Streptococcus pneumoniae [7] = experiment: Minimum inhibitory concentration against cell wall biosynthesis of penicillin resistant Streptococcus pneumoniae GC 1894 (PRSP); format: functional
Summary of the method: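 Broth microdilution per NCCLS M7-A3, using Mueller–Hinton broth supplemented with 5% sheep blood. Agents tested as 2-fold serial dilutions, with a final inoculum of 1–5 × 10^5 CFU/mL.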

[8] = biological target: UDP-N-acetylglucosamine 1-carboxyvinyltransferase (Escherichia coli K-12, UniProt P0A749); experiment: Inhibitory concentration against MurA enzyme in Escherichia coli
Summary of the method: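 Enzyme preincubated with inhibitor 10 min at 37 °C before substrates were added. Reaction ran 30 min at 37 °C and was stopped with malachite green reagent (0.03% malachite green, 1.4% ammonium molybdate, 1.3 N HCl) for phosphate read-out.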

[9] = biological target: T2, UDP-N-acetylenolpyruvoylglucosamine reductase (Staphylococcus aureus, UniProt P61431); experiment: Inhibitory concentration against MurB enzyme in Staphylococcus aureus; summary of the method: as §2
T2 sequence (P61431 whole entry): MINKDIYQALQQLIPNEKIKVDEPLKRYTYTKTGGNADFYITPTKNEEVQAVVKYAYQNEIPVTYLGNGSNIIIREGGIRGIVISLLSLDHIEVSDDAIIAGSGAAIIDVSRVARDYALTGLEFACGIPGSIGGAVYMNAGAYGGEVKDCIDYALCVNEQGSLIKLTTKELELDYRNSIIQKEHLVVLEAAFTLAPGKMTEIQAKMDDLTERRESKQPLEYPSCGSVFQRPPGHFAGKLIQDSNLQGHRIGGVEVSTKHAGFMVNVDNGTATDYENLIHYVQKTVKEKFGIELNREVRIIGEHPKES

Staphylococcus aureus [10] = experiment: Minimum inhibitory concentration against cell wall biosynthesis of methicillin susceptible Staphylococcus aureus GC 4543; format: functional; summary of the method: as §3
Streptococcus pneumoniae [11] = experiment: Minimum inhibitory concentration against cell wall biosynthesis of penicillin resistant Streptococcus pneumoniae GC 1894 (PRSP) in the presence of 4% bovine serum albumin; format: functional
Staphylococcus aureus [12] = experiment: Minimum inhibitory concentration against cell wall biosynthesis of methicillin resistant Staphylococcus aureus GC 1131; format: functional; summary of the method: as §3

Chain of UDP-N-acetylglucosamine 1-carboxyvinyltransferase (P0A749 whole entry): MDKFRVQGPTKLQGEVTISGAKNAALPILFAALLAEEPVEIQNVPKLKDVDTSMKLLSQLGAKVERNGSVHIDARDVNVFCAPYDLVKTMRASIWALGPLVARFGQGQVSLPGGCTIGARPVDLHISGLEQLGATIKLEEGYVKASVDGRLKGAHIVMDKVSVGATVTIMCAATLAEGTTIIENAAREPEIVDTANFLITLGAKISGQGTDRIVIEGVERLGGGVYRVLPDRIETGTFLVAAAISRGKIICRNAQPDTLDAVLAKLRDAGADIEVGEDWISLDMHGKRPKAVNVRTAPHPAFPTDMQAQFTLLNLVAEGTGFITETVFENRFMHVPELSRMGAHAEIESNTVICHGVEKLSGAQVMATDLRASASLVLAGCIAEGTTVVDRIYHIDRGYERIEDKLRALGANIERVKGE

Row | Structure (SMILES) | MIC (Escherichia coli [1]) [µM] | IC50 [2] [µM] | MIC (Enterococcus faecalis [3]) [µM] | MIC (Enterococcus faecalis [4]) [µM] | MIC (Escherichia coli [5]) [µM] | MIC [6] [µM] | MIC (Streptococcus pneumoniae [7]) [µM] | IC50 [8] [µM] | IC50 [9] [µM] | MIC (Staphylococcus aureus [10]) [µM] | MIC (Streptococcus pneumoniae [11]) [µM] | MIC (Staphylococcus aureus [12]) [µM]
1 | CC1(CCCCCCc2ccccc2)C(=O)N(c2ccc(Cl)cc2)N(c2ccc(Cl)cc2)C1=O | > 200 | > 50 | 200 (≈ 99.1 µg/mL) | 100 (≈ 49.5 µg/mL) | 200 (≈ 99.1 µg/mL) | > 200 | 0.78 (≈ 0.386 µg/mL) | > 50 | > 50 | > 200 | > 200 | 
2 | CCC(CC)CC1C(=O)N(c2ccc(Cl)cc2)N(c2ccc(Cl)cc2)C1=O | > 200 | 50 | 200 (≈ 81.1 µg/mL) | 100 (≈ 40.5 µg/mL) | 200 (≈ 81.1 µg/mL) | 200 (≈ 81.1 µg/mL) | 25 (≈ 10.1 µg/mL) | > 50 |  | 100 (≈ 40.5 µg/mL) | > 200 | 100 (≈ 40.5 µg/mL)
3 | CC1(CCOCc2ccccc2)C(=O)N(c2ccc(Cl)cc2)N(c2ccc(Cl)cc2)C1=O | > 200 | 20 | > 200 |  | > 200 | > 200 | 100 (≈ 46.9 µg/mL) | > 50 |  | > 200 | > 200 | 200 (≈ 93.9 µg/mL)
4 | O=C1C(Cc2cc(C(F)(F)F)cc(C(F)(F)F)c2)C(=O)N(c2ccc(Cl)cc2)N1c1ccc(Cl)cc1 | 50 (≈ 27.4 µg/mL) | 12 | 50 (≈ 27.4 µg/mL) | 25 (≈ 13.7 µg/mL) | > 200 | 50 (≈ 27.4 µg/mL) | 6.25 (≈ 3.42 µg/mL) | > 50 |  | 25 (≈ 13.7 µg/mL) | > 200 | 25 (≈ 13.7 µg/mL)
5 | O=C1C(Cc2ccccc2Cl)C(=O)N(c2ccc(Cl)cc2)N1c1ccc(Cl)cc1 | > 200 | > 50 | > 200 |  | > 200 | > 200 | 12.5 (≈ 5.57 µg/mL) | > 50 | > 50 | > 200 | > 200 | 
6 | CCN(CC)CCC1C(=O)N(c2ccc(Cl)cc2)N(c2ccc(Cl)cc2)C1=O | > 200 | > 50 | 200 (≈ 84.1 µg/mL) | 200 (≈ 84.1 µg/mL) | > 200 | 200 (≈ 84.1 µg/mL) | 100 (≈ 42 µg/mL) | > 50 |  | > 200 | > 200 | 100 (≈ 42 µg/mL)
7 | O=C1C(CCc2ccccc2)C(=O)N(c2ccc(Cl)cc2)N1c1ccc(Cl)cc1 | > 200 | 35 | > 200 | 200 (≈ 85.1 µg/mL) | 200 (≈ 85.1 µg/mL) | 200 (≈ 85.1 µg/mL) | 50 (≈ 21.3 µg/mL) | > 50 |  | 200 (≈ 85.1 µg/mL) | > 200 | 200 (≈ 85.1 µg/mL)
8 | O=C1C(Cc2cccc(C(F)(F)F)c2)C(=O)N(c2ccc(Cl)cc2)N1c1ccc(Cl)cc1 | > 200 | 18 | > 200 |  | > 200 | > 200 | 50 (≈ 24 µg/mL) | > 50 |  | > 200 | > 200 | 
9 | CC1(CC(=O)c2ccc(F)cc2F)C(=O)N(c2ccc(Cl)cc2)N(c2ccc(Cl)cc2)C1=O | > 200 | 49 | 200 (≈ 97.9 µg/mL) | 100 (≈ 48.9 µg/mL) | > 200 | > 200 | > 200 | > 50 | > 50 | > 200 | > 200 | 
10 | O=C1C(Cc2ccccc2)C(=O)N(c2ccc(Cl)cc2)N1c1ccc(Cl)cc1 | > 200 | > 50 | > 200 |  | > 200 | > 200 | 200 (≈ 82.3 µg/mL) | > 50 |  | 200 (≈ 82.3 µg/mL) | > 200 | 200 (≈ 82.3 µg/mL)
11 | Cc1c(OCC(=O)c2ccc(F)cc2F)n(-c2ccc(Cl)cc2)n(-c2ccc(Cl)cc2)c1=O | > 200 | > 50 | > 200 |  | > 200 | > 200 |  | > 50 | > 50 |  |  | 
12 | O=C1C(CCCc2ccccc2)C(=O)N(c2ccc(Cl)cc2)N1c1ccc(Cl)cc1 | > 200 | 10 | > 200 | 200 (≈ 87.9 µg/mL) | 200 (≈ 87.9 µg/mL) | > 200 | 25 (≈ 11 µg/mL) | 44.3 |  | 200 (≈ 87.9 µg/mL) | > 200 | 200 (≈ 87.9 µg/mL)
13 | COc1cccc(CC2C(=O)N(c3ccc(Cl)cc3)N(c3ccc(Cl)cc3)C2=O)c1 | > 200 | 50 | > 200 |  | > 200 | 200 (≈ 88.3 µg/mL) | 200 (≈ 88.3 µg/mL) | > 50 |  | > 200 | > 200 | 
14 | O=C1C(CCSCc2ccccc2)C(=O)N(c2ccc(Cl)cc2)N1c1ccc(Cl)cc1 | > 200 | 5.2 | 100 (≈ 47.1 µg/mL) | 50 (≈ 23.6 µg/mL) | 200 (≈ 94.3 µg/mL) | 50 (≈ 23.6 µg/mL) | 6.25 (≈ 2.95 µg/mL) | 9.8 | 5.1 | 25 (≈ 11.8 µg/mL) | > 200 | 
15 | O=C1C(CCCCc2ccccc2)C(=O)N(c2ccc(Cl)cc2)N1c1ccc(Cl)cc1 | > 200 | 5.6 | 200 (≈ 90.7 µg/mL) | 100 (≈ 45.3 µg/mL) | > 200 | 200 (≈ 90.7 µg/mL) | 25 (≈ 11.3 µg/mL) | 23.8 | 6.8 | 200 (≈ 90.7 µg/mL) | > 200 | 200 (≈ 90.7 µg/mL)
16 | CCCCCCCC1C(=O)N(c2ccc(Cl)cc2)N(c2ccc(Cl)cc2)C1=O | > 200 | 42 | 200 (≈ 83.9 µg/mL) | 100 (≈ 41.9 µg/mL) | > 200 | 200 (≈ 83.9 µg/mL) | 6.25 (≈ 2.62 µg/mL) | > 50 |  | 100 (≈ 41.9 µg/mL) | > 200 | 100 (≈ 41.9 µg/mL)
